According to ChEMBL document CHEMBL4825663 (J Med Chem, 2021):

How the values were obtained:
Cytochrome P450 3A5 = Cytochrome P450 3A5 (Homo sapiens, UniProt P20815); test: Drug metabolism assessed as human CYP3A5-mediated metabolism; assay type: ADME; conditions: recombinant enzyme
[1] = Cmax in Sprague-Dawley rat at 10 mg/kg, po measured upto 48 hrs by LC-MS/MS analysis; conditions: in vivo
[2] = molecular target: T1, Multidrug and toxin extrusion protein 2 (Homo sapiens, UniProt Q86VL8); test: Inhibition of human MATE2K assessed as reduction in intracellular probe substrate accumulation upto 100 uM by microplate scintillation counter analysis relative to control; assay type: cell-based
T1 sequence (Q86VL8 whole entry): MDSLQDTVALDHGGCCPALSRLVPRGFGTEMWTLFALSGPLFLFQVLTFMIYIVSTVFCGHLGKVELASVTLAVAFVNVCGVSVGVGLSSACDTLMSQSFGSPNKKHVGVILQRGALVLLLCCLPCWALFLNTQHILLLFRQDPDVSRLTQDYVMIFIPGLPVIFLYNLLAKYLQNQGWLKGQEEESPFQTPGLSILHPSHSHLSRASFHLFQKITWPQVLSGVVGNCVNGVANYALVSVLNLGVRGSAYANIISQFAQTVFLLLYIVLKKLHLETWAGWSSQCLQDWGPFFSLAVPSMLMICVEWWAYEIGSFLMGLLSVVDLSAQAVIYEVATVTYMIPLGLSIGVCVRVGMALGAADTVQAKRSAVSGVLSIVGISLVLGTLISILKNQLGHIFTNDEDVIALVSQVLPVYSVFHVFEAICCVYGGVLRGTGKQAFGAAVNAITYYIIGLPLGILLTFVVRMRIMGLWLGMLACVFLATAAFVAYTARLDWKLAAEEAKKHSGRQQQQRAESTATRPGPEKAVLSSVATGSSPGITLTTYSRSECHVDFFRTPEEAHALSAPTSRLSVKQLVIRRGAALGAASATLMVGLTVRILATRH
Summary of the method: (§1)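 Cellular uptake-inhibition assays used Chinese hamster ovary, HEK293 or MDCKII cells stably expressing the respective human SLC transporter, run alongside the corresponding control cells. Inhibitor was tested at concentrations up to 100 μM.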

[3] = Toxicity in Sprague-Dawley rat at 200 mg/kg, po administered as repeated dose and measured upto 13 weeks; assay type: organism-based; conditions: in vivo, 2184 h
[4] = molecular target: T2, Multidrug and toxin extrusion protein 1 (Homo sapiens, UniProt Q96FL8); test: Inhibition of human MATE1 assessed as reduction in intracellular probe substrate accumulation upto 100 uM by microplate scintillation counter analysis relative to control; assay type: cell-based; summary of the method: as §1
T2 sequence (Q96FL8 whole entry): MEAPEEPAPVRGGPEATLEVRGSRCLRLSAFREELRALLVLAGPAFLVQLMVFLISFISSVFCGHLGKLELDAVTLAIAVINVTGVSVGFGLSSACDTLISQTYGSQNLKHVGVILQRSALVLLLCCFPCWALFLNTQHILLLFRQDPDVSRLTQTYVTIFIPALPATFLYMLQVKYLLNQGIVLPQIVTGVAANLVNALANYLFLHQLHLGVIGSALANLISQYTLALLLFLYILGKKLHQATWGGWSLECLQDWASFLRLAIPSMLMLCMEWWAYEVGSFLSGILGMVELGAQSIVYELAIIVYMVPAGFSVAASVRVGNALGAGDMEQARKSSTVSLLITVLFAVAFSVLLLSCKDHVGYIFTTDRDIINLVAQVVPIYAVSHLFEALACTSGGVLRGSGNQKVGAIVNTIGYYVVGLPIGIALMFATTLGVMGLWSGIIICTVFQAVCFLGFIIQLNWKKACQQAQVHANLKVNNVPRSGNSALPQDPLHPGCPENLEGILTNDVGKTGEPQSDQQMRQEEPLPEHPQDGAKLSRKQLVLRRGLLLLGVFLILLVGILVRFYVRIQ

[5] = Drug metabolism in dog plasma assessed as metabolic ratio of 6alpha-hydroxypaclitaxel at 6 mg/kg, po in presence of 3 mg/kg encequidar; assay type: ADME, organism-based, Canis lupus familiaris; conditions: in vivo
MDA-MB-231 [6] = test: (§2) Antitumor activity against human MDA-MB-231 cells xenografted in athymic nude mouse assessed as reduction in median number of days for tumor to reach two tumor mass doubling at 18 mg/kg, iv administered every other day for 4 doses and monitored for 70 to 82 days (reference value: 13.1 day); assay type: functional; conditions: time 70-82 day
[7] = Toxicity in athymic nude mouse xenografted with human NCI-H460 cells assessed as mortality at 18 to 24 mg/kg, iv administered every other day for 4 doses monitored for 48 days; assay type: organism-based; conditions: in vivo, 1152 h, dose 18-24 mg/kg, time 48 day
Summary of the method: (§3)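 Female athymic NCr-nu mice carried subcutaneous NCI-H460 human lung tumor xenografts. Paclitaxel was given IV at 18 or 24 mg/kg every other day for four doses. Animals were followed for 48 days after tumor implantation, with individual body weights and mortality recorded alongside tumor weights.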

[8] = Oral bioavailability in Sprague-Dawley rat at 20 mg/kg measured upto 24 hrs by LC-MS/MS analysis; assay type: ADME, organism-based; conditions: in vivo
[9] = Ratio of drug concentration in BALB/c mouse large intestine to plasma at 20 mg/kg, po measured upto 24 hrs in presence of 10 mg/kg encequidar by LC-MS/MS analysis; assay type: ADME, organism-based
[10] = Toxicity in athymic nude mouse xenografted with human NCI-H460 cells assessed as reduction in body weight at 18 to 24 mg/kg, iv administered every other day for 4 doses monitored for 48 days; assay type: organism-based; conditions: in vivo, 1152 h, dose 18-24 mg/kg, time 48 day; summary of the method: as §3
[11] = Ratio of drug concentration in BALB/c mouse lung to plasma at 20 mg/kg, po measured upto 24 hrs in presence of 10 mg/kg encequidar by LC-MS/MS analysis; assay type: ADME, organism-based
NCI-H460 = test: Antitumor activity against human NCI-H460 cells xenografted in athymic nude mouse assessed as median tumor growth delay at 30 mg/kg, po administered every other day for 4 doses in presence of 12 mg/kg encequidar and monitored for 48 days; assay type: functional; conditions: time 48 day
Summary of the method: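 Female athymic NCr-nu mice carried subcutaneous NCI-H460 xenografts. […] Tumor weights and body weights were followed for 48 days after implantation. Read-out was median tumor growth delay.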

[12] = AUClast in Sprague-Dawley rat at 6 mg/kg, iv measured upto 24 hrs by LC-MS/MS analysis; assay type: ADME, organism-based; set-up: route intravenous, dose 6 mg/kg, time <=24; conditions: in vivo
[13] = Clearance in Sprague-Dawley rat at 6 mg/kg, iv measured upto 24 hrs by LC-MS/MS analysis; assay type: ADME, organism-based; conditions: in vivo
[14] = Drug accumulation in Sprague-Dawley rat plasma at 20 mg/kg, po administered once per week for 4 weeks in presence of 10 mg/kg encequidar by LC-MS/MS analysis; assay type: ADME, organism-based; conditions: in vivo, 672 h
MDA-MB-231 [15] = test: as §2, with “at 20” for “at 18”, “mg/kg, po” for “mg/kg, iv”, “doses in presence of 8 mg/kg encequidar” for “doses”; assay type: functional; conditions: time 70-82 day
[16] = Ratio of drug concentration in BALB/c mouse stomach to plasma at 20 mg/kg, po measured upto 24 hrs in presence of 10 mg/kg encequidar by LC-MS/MS analysis; assay type: ADME, organism-based
[17] = Drug accumulation in Beagle dog plasma at 6 mg/kg, po administered once per week for 4 weeks in presence of 3 mg/kg encequidar by LC-MS/MS analysis; assay type: ADME, organism-based, Canis lupus familiaris; conditions: in vivo, 672 h
[18] = Cmax in Sprague-Dawley rat at 20 mg/kg, po measured upto 24 hrs in presence of 10 mg/kg encequidar by LC-MS/MS analysis; assay type: ADME, organism-based; set-up: route oral, dose 20 mg/kg, time <=24; conditions: in vivo

Sequence of Cytochrome P450 3A5 (P20815 whole entry): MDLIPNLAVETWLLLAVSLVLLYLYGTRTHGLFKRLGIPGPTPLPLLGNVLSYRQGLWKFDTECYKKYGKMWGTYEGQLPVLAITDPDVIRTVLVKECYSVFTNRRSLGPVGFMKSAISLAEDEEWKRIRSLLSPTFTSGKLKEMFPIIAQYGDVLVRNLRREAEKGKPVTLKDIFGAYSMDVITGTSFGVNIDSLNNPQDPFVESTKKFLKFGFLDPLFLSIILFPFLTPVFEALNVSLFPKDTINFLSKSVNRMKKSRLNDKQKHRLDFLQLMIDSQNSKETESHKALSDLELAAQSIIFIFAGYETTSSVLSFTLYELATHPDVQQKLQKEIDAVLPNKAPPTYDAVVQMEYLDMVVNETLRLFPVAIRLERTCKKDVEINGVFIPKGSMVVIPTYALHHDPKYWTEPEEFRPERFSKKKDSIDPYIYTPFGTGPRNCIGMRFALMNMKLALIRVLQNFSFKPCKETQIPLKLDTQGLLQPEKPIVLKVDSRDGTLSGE

SMILES	Drug metabolism (Cytochrome P450 3A5)	Cmax [1]	inhibition (INH) [2]	Activity [3]	inhibition (INH) [4]	Ratio [5]	Time (MDA-MB-231 [6])	Activity [7]	bioavailability [8]	Kp at 24 h [9]	Activity [10]	Kp at 24 h [11]	Time (NCI-H460)	AUC(0-t) at 24 h [12]	clearance [13]	Drug uptake [14]	Time (MDA-MB-231 [15])	Kp at 24 h [16]	Drug uptake [17]	Cmax [18]
COc1cc2c(cc1OC)CN(CCc1ccc(-n3nnc(-c4cc(OC)c(OC)cc4NC(=O)c4cc(=O)c5ccccc5o4)n3)cc1)CC2	Metabolite_Detected	7.1 ng/mL	< 50%	Non-Toxic	< 50%															
CC(=O)O[C@H]1C(=O)[C@@]2(C)[C@H]([C@H](OC(=O)c3ccccc3)[C@]3(O)C[C@H](OC(=O)[C@H](O)[C@@H](NC(=O)c4ccccc4)c4ccccc4)C(C)=C1C3(C)C)[C@]1(OC(C)=O)CO[C@@H]1C[C@@H]2O [PACLITAXEL]						0.76	>69 days	Non-Toxic	3.4%	> 1	Toxic	> 1	9.9 days	2730 ng·h/mL	35 mL/min	Not Active	15.1 days	> 1	Not Active	1250 ng/mL
